{
  "source": "paper PMC8496415",
  "about": "(Translational Vision Science & Technology, 2021)",
  "key": {"Long Evans rat eyes": {"system": "Long Evans rat eyes", "experiment": "Clinical examination, OCT imaging and ERG after 28-day once-daily eye drop", "format": "in vivo"}, "[1]": {"experiment": "Maximum solubility / achievable concentration in solution", "format": "physicochemical"}, "rat eyes": {"system": "rat eyes", "experiment": "Histology and immunohistochemistry", "format": "in vivo", "details": "once-daily 10% eye drop, 14 and 28 days", "method_in_brief": "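Rats received 5 µL of 10% test compound drops once daily in one eye, PBS in the other. Eyes were taken at days 14 and 28, fixed overnight in 4% paraformaldehyde at 4°C, frozen and cut into 12 µm sections. Stains: H&E; cleaved caspase-3 (5% BSA block, primary 1:200 2 h, Alexa 488 secondary 1:400 1 h, DAPI) with caspase-3+ DAPI+ cells scored; TUNEL with DNase I-treated positive control. Mean ± SEM, two-way ANOVA/Sidak.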"}, "axial elongation": {"system": "axial elongation", "details": "topical, chick; ref 25 (Thomson et al.); cited from earlier work"}, "[2]": {"details": "rat, once-daily 10% eye drop, 14 and 28 days"}},
  "data": [
    {"compound": "CCOC(=O)[C@@H](N)Cc1ccc(O)c(O)c1", "note": "[etilevodopa]", "values": [
      {"measurement": "Rat behavior (activity levels, aggression, feeding pattern, weight gain)", "setting": "Long Evans rat eyes; 28-day once-daily topical 10%", "result": "no obvious changes in rat behavior"},
      {"measurement": "ERG A- and B-wave amplitude vs control eyes", "setting": "Long Evans rat eyes; [2]", "result": "no statistically significant difference in A- or B-wave amplitudes"},
      {"measurement": "OCT retinal structure", "setting": "Long Evans rat eyes; [2]", "result": "did not demonstrate any qualitative structural changes"},
      {"measurement": "Maximum solubility", "setting": "[1]; PBS, pH 7.4", "result": 10, "unit": "%"},
      {"measurement": "Hematoxylin and eosin staining of retina (inflammation)", "setting": "rat eyes", "result": "no infiltration of inflammatory cells, fibrosis or morphological changes"},
      {"measurement": "Number of cleaved caspase-3+ DAPI+ cells vs control (apoptosis)", "setting": "rat eyes", "result": "no statistically significant change"},
      {"measurement": "TUNEL staining (apoptosis)", "setting": "rat eyes", "result": "no TUNEL^+ DAPI^+ cells observed"}
    ]},
    {"compound": "N[C@@H](Cc1ccc(O)c(O)c1)C(=O)O", "note": "[levodopa]", "values": [
      {"measurement": "EC50 for a reduction of axial elongation", "setting": "axial elongation", "result": 0.05, "unit": "%"},
      {"measurement": "Maximum concentration achievable", "setting": "[1]; distilled water", "result": 0.5, "unit": "%"}
    ]}
  ]
}
